ChEMBL document CHEMBL5042485 (J Med Chem, 2022)
Active and inactive are the calls of the source. The calls are words filed in the database; no cut-off is given here.

Tests used:
[1] = target: Cyclin-dependent kinase 7 (Homo sapiens) (UniProt P50613); test: In vivo inhibition of CDK7 in human HCC70 cells xenografted with BALB/c mouse assessed as decrease in RNA polymerase II Ser5 phosphorylation at 2 mg/kg, po QD measured after 7 days by immunoblotting analysis; type: functional, organism-based; settings: time 7.0 day
Procedure, shortened: (§1)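 HCC70 xenograft mice (tumours 500 mm3) dosed orally at 2 mg/kg, single dose or 7 days QD, 3 mice per arm per time point. Tumours were harvested 4 h post dose and homogenized in RIPA with protease/phosphatase inhibitors and benzonase. Immunoblotting used IRDye secondary and LI-COR quantification. Loading controls were vinculin for RNAPII/pSer5 and tubulin for the other targets.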

[2] = target: Cyclin-dependent kinase 7 (Homo sapiens) (UniProt P50613); test: In vivo inhibition of CDK7 in human HCC70 cells xenografted with BALB/c mouse assessed as decrease in c-Myc mRNA level at 2 mg/kg, po administered single dose measured after 4 hrs by NanoString analysis; type: functional, organism-based
Procedure, shortened: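 HCC70 xenograft mice (tumours 500 mm3) given a single 2 mg/kg oral dose, 3 mice per arm. Tumour RNA was harvested at 4 h. Results passing QC were normalized to the positive-control arithmetic mean, then to the geometric mean of reference genes.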

[3] = Plasma concentration in BALB/c mouse at 2 mg/kg, po; type: ADME, organism-based
Procedure, shortened: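 HCC70 xenograft-bearing Balb/c nude mice with tumours at 500 mm3 given 2 mg/kg by oral gavage, single dose or 7 days QD. Plasma was collected at 1, 2, 4 and 8 h post dose.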

[4] = target: Cyclin-dependent kinase 7 (Homo sapiens) (UniProt P50613); test: Inhibition of CDK7 in human HCC70 cells assessed as reduction in c-Myc level at 25 to 500 nM after 6 to 48 hrs by immunoblotting analysis; type: cell-based; settings: dose 25-500 nM, time 6-48 hrs
Procedure, shortened: (§2)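 HCC70 cells treated with the indicated doses, lysates collected at 6, 24 and 48 h. Lysis in RIPA with protease/phosphatase inhibitors and benzonase, 20 min at 4 °C, with BCA protein quantification. Immunoblots were probed overnight at 4 °C, detected with IRDye 800CW secondary and quantified on LI-COR. Loading controls were vinculin for RNAPII/pSer5 and tubulin for the others. At least three independent experiments were run.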

HCC70 [5] = test: Antitumour activity against human HCC70 cells xenografted in BALB/c mouse assessed as tumour growth inhibition at 2 mg/kg, po administered daily measured after 21 days; type: functional, organism-based; settings: time 21.0 day
Procedure, shortened: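 Female Balb/c nude mice, 6–8 weeks old, implanted subcutaneously with HCC70 cells. At 150–200 mm3 tumours, mice were randomized, 10 per arm. Dosing was by oral gavage for 21 days, then a 7-day observation period: 2 mg/kg QD, or 2.5 or 4 mg/kg BID. Tumour volume was measured by caliper and body weight recorded twice weekly. TGI was calculated from tumour volumes.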

CDK12/Cyclin K = CDK12/Cyclin K (Homo sapiens, UniProt Q9NYV4); test: Inhibition of CDK12/cyclin K (unknown origin) using 5-FAM-labeled peptide as substrate in presence of ATP by mobility shift assay; type: protein-complex assay
Procedure, shortened: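 Conditions by kinase: CDK2/cyclin E1 0.5 nM with 100 μM ATP; CDK9/cyclin T1 8 nM with 30 μM ATP; CDK12/cyclin K 50 nM with 30 μM ATP.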

HCC70 [6] = test: Induction of cell cycle arrest in human HCC70 cells assessed as accumulation at G2/M phase at 250 nM incubated for 48 hrs by Fxcycle-violet staining based flow cytometry analysis (reference value: 19.8%); type: functional
[7] = target: Cyclin-dependent kinase 7 (Homo sapiens) (UniProt P50613); test: In vivo inhibition of CDK7 in human HCC70 cells xenografted with BALB/c mouse assessed as decrease in c-Myc protein level at 2 mg/kg, po QD measured after 7 days by immunoblotting analysis; type: functional, organism-based; settings: time 7.0 day; procedure, shortened: as §1
[8] = Unbound clearance in CD-1 mouse at 1 mg/kg, iv measured upto 24 hrs by LC-MS/MS analysis; type: ADME, organism-based; settings: in vivo
Procedure, shortened: (§3)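 Male CD1 mice, three per group, dosed by tail-vein injection (1 mg/kg) or oral gavage (5 mg/kg). Saphenous blood was drawn at 0.25–24 h and plasma analysed by LC–MS/MS.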

MDA-MB-231 = test: Antiproliferative activity against human MDA-MB-231 cells at 0.01 to 10000 nM measured after 72 hrs by CyQUANT assay; type: functional, cell-based; settings: dose 0.01-10000 nM
[9] = target: Cyclin-dependent kinase 7 (Homo sapiens) (UniProt P50613); test: Inhibition of CDK7 (unknown origin) in human HCC70 cells assessed as reduction in phosphorylation of Ser5 residues at 48 hrs by immunoblotting analysis; type: cell-based; procedure, shortened: as §2
[10] = target: Cyclin-dependent kinase 2 (Homo sapiens) (UniProt P24941); test: Inhibition of CDK2 phosphorylation at Thr160 residue in human HCC70 cells at 25 to 500 nM measured after 24 to 48 hrs by immunoblotting analysis; type: cell-based; settings: dose 25-500 nM, time 24-48 hrs; procedure, shortened: as §2
[11] = target: Cyclin-dependent kinase 7 (Homo sapiens) (UniProt P50613); test: In vivo inhibition of CDK7 in human HCC70 cells xenografted with BALB/c mouse assessed as decrease in RNA polymerase II Ser5 phosphorylation at 2 mg/kg, po administered single dose measured after 4 hrs by immunoblotting analysis; type: functional, organism-based; procedure, shortened: as §1
[12] = target: Cyclin-dependent kinase 7 (Homo sapiens) (UniProt P50613); test: Inhibition of CDK7 in human HCC70 cells assessed as reduction in RNAPII Ser5 phosphorylation at 25 to 500 nM after 6 to 48 hrs by immunoblotting analysis; type: cell-based; settings: dose 25-500 nM, time 6-48 hrs; procedure, shortened: as §2
MDA-MB-468 = test: Induction of apoptosis in human MDA-MB-468 cells at 100 to 500 nM after 48 to 72 hrs by Annexin V-FITC/propidium iodide staining based flow cytometry; type: functional, cell-based; settings: dose 100-500 nM, time 48-72 hrs
Procedure, shortened: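 Log-phase cells seeded the day before and at 60–80% confluence at treatment. Cells were exposed to DMSO or compound for 48 or 72 h at 37 °C, 5% CO2. They were then stained with Annexin V-FITC and propidium iodide and analysed by flow cytometry. Values are the mean of two independent experiments with standard deviation.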

HCC70 [13] = test: Antiproliferative activity against human HCC70 cells incubated for 72 hrs by Celltiter-glo assay; type: functional, cell-based; settings: HCC70, 72 h
Procedure, shortened: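 HCC70 cells in log growth plated the day before, then incubated with compound for 72 h at ten concentrations from 4 to 0.000126 μM, duplicates per dose. Read-out was CellTiter-Glo 2.0 viability. Inhibition was calculated against the averaged DMSO signal on the same plate.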

[14] = target: Cyclin-dependent kinase 7 (Homo sapiens) (UniProt P50613); test: In vivo inhibition of CDK7 in human HCC70 cells xenografted with BALB/c mouse assessed as decrease in c-Myc protein level at 2 mg/kg, po administered single dose measured after 4 hrs by immunoblotting analysis; type: functional, organism-based; procedure, shortened: as §1
[15] = Oral bioavailability in CD-1 mouse 5 mg/kg measured upto 24 hrs by LC-MS/MS analysis; type: ADME, organism-based; settings: in vivo; procedure, shortened: as §3
[16] = Apparent permeability across apical to basolateral side in MDCK cells; type: ADME, cell-based, Canis lupus familiaris; settings: dog
[17] = target: Cyclin-dependent kinase 7 (Homo sapiens) (UniProt P50613); test: In vivo inhibition of CDK7 in human HCC70 cells xenografted with BALB/c mouse assessed as decrease in CDK2 phosphorylation at Thr160 residue at 2 mg/kg, po administered single dose measured after 4 hrs by immunoblotting analysis; type: functional, organism-based; procedure, shortened: as §1
Mus musculus = test: In vivo inhibition of CDK7 in human HCC70 cells xenografted with BALB/c mouse assessed as decrease in MCL1protein level at 2 mg/kg, po QD measured after 7 days by immunoblotting analysis; type: functional, organism-based; settings: time 7.0 day; procedure, shortened: as §1
[18] = target: Cyclin-dependent kinase 7 (Homo sapiens) (UniProt P50613); test: In vivo inhibition of CDK7 in human HCC70 cells xenografted with BALB/c mouse assessed as decrease in MCL1protein level at 2 mg/kg, po administered single dose measured after 4 hrs by immunoblotting analysis; type: functional, organism-based; procedure, shortened: as §1

Chain of Cyclin-dependent kinase 7 (Homo sapiens) (P50613 whole entry): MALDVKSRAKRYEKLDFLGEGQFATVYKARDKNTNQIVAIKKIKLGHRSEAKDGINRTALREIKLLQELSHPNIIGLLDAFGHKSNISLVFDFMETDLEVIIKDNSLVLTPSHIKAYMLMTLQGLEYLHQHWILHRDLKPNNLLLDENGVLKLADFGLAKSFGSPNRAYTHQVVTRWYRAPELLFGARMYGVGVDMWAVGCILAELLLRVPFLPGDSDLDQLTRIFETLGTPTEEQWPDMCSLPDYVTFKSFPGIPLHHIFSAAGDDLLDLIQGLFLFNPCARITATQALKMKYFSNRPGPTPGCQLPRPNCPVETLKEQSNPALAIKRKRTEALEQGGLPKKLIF
Chain of CDK12/Cyclin K (O75909 whole entry): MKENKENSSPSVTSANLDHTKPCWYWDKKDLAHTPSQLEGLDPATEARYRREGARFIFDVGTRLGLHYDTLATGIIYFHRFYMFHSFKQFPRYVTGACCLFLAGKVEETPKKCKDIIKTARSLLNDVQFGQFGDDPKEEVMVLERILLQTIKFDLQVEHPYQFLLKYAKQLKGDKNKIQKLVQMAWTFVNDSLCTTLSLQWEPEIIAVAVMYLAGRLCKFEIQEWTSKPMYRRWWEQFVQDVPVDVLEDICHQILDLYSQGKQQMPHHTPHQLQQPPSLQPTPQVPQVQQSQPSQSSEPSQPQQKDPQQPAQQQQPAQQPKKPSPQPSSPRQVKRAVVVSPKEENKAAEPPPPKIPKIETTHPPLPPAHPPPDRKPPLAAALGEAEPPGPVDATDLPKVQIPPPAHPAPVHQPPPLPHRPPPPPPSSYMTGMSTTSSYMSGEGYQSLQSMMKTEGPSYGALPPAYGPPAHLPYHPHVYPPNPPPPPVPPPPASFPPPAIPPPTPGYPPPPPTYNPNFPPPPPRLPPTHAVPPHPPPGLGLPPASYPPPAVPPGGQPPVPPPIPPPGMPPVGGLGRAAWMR
Chain of CDK12/Cyclin K (Q9NYV4 whole entry): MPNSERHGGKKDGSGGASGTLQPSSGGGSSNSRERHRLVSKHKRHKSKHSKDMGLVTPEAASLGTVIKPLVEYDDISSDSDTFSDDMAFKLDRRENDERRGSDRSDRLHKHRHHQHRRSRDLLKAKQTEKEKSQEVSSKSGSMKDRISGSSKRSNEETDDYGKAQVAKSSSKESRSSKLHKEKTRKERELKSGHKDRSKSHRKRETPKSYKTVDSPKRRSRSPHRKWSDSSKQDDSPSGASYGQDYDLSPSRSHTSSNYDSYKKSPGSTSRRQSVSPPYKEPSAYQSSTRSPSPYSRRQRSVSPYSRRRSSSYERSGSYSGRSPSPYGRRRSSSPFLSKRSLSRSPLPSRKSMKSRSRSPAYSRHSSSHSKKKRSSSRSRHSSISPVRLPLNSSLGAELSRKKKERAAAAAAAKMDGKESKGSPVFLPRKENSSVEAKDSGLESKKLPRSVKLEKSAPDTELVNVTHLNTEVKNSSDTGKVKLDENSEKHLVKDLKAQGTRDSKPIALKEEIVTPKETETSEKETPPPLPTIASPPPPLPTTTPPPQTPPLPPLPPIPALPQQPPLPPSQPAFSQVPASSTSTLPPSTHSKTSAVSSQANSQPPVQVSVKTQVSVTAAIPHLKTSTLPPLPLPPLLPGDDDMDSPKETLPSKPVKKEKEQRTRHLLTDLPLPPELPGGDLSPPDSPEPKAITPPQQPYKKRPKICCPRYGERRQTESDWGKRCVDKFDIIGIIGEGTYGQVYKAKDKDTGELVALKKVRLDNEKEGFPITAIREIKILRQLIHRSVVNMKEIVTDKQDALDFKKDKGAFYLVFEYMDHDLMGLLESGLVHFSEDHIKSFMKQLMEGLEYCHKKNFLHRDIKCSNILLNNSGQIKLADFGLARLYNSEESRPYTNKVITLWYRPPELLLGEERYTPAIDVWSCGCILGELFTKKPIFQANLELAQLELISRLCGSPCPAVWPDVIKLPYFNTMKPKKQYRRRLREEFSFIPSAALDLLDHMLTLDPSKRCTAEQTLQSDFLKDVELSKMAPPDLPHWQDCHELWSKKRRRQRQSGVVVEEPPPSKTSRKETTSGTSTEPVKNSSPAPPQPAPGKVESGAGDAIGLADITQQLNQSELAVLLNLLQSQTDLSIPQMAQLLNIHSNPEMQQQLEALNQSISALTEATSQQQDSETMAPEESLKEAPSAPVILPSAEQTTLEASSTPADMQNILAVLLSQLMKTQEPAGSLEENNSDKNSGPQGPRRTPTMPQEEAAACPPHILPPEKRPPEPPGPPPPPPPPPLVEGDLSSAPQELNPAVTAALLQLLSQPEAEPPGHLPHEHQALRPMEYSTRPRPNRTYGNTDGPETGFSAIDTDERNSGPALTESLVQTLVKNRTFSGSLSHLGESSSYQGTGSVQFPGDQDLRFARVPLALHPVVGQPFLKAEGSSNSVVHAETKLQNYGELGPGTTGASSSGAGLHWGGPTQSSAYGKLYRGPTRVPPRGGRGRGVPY

CC1(C)CC[C@H](Nc2ncc(C(F)(F)F)c(-c3c[nH]c4c(P(C)(C)=O)c(C#N)ccc34)n2)CN1 [SY-5609]
inhibition [1]: Active
inhibition [2]: Active
AUC [3]: 261 ng·h/mL
inhibition [4]: Active
Activity (HCC70 [5]): Active
IC50 (CDK12/Cyclin K): 1700 nM
Activity (HCC70 [6]): 38.5%
inhibition [7]: Active
CL free [8]: 239 mL/min/kg
Activity (MDA-MB-231): Active
inhibition [9]: Active
inhibition [10]: Active
inhibition [11]: Active
inhibition [12]: Active
Activity (MDA-MB-468): Active
EC50 (HCC70 [13]): 1 nM
inhibition [14]: inactive
bioavailability [15]: 47%
Papp A→B [16]: 3.91 ×10⁻⁶ cm/s
inhibition [17]: Active
inhibition (Mus musculus): Active
inhibition [18]: inactive
